# Measured values of several laboratories.
# Compare with care: the assays were run in different laboratories.
# AVPR2: Vasopressin V2 receptor (AVPR2, Homo sapiens, UniProt P30518)
# HTR1E: 5-hydroxytryptamine receptor 1E (HTR1E, Homo sapiens, UniProt P28566)
Compound,target,test,EC50 [µM]
CC1=NN(/C(=N\c2ccccc2F)Nc2nnc(C)s2)C(c2ccc(C)cc2)S1 (stereo not drawn),AVPR2,"cAMP, positive allosteric modulator",41.4
CC(C)=CCn1cnc(=N)c2[nH]cnc21,"G-protein coupled receptor 84 (GPR84, Homo sapiens, UniProt Q9NQS5)","cAMP, agonist, luciferase",32
CC1=NN(/C(=N/c2nnc(C)s2)Nc2ccc(C)c(C)c2)C(c2ccc(F)c(C(F)(F)F)c2)S1 (stereo not drawn),AVPR2,"cAMP, positive allosteric modulator",> 50
CN1CCN2c3ncccc3Cc3ccccc3C2C1 (stereo not drawn),HTR1E,"G protein activation, agonist, BRET",0.755
CC(C)=CCNc1ncnc2c1ncn2[C@@H]1O[C@H](CO)[C@@H](O)[C@H]1O,"Adenosine receptor A3 (ADORA3, Homo sapiens, UniProt P0DMS8, V169L)","G protein activation, agonist",1.2
CN(C)CCOC1=Cc2ccccc2Sc2ccc(Cl)cc21,HTR1E,"G protein activation, agonist, BRET",0.622
CCCc1ccc(/N=C(/Nc2nnc(C)s2)N2N=C(C)SC2c2ccc(C)cc2)cc1 (stereo not drawn),AVPR2,"cAMP, positive allosteric modulator",3.9
COc1ccccc1N1CCN(CCCCN2C(=O)c3ccccc3C2=O)CC1,HTR1E,"G protein activation, agonist, BRET",2.17
CN(C)c1ncnc2c1ncn2[C@@H]1O[C@H](CO)[C@@H](O)[C@H]1O,"Adenosine receptor A3 (ADORA3, Homo sapiens, UniProt P0DMS8, I253Q)","G protein activation, agonist",46
